The test system of data set [1] is COLO 205. Nature of the data set: Antitumor activity against human COLO205 cells xenografted in nude mouse assessed as tumor growth inhibition at 40 mg/kg, po bid measured after 28 days relative to control. Format: functional. Conditions: COLO 205, po, 672 h, read-out: TGI; call rule not given here. In a few lines: (§1)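 Female nude mice carrying Colo-205 human colon tumor xenografts were randomized to oral dosing twice daily at 20, 40 or 60 mg/kg, or to vehicle. After 28 days of treatment, tumor growth inhibition or tumor regression was assessed relative to vehicle control, with P-value testing.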
A general note: A xenograft is tissue or cells of one species grown in another, often human tumour cells in immunodeficient mice.

In a further data set the target is T1, Cytochrome P450 1A2 (Homo sapiens, UniProt P05177).
T1 sequence (P05177 whole entry): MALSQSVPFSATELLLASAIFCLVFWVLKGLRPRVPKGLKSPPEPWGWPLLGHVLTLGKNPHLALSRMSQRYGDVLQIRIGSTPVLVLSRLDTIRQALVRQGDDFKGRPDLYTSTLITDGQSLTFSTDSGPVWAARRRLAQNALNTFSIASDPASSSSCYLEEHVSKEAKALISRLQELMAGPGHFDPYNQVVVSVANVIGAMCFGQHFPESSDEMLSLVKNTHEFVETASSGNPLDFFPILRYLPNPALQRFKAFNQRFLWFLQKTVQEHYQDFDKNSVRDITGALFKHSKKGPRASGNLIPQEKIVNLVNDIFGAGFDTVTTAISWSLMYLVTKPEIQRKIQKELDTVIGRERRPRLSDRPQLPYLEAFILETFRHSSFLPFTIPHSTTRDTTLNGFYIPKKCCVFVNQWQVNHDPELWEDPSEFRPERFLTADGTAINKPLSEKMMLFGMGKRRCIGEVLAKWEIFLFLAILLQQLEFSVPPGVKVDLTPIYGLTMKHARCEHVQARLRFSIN
Nature of the data set: Inhibition of CYP1A2 (unknown origin) preincubated followed by substrate addition. Format: ADME.

Data set [2] can be described thus: Half life in monkey at 1 mg/kg, iv. Conditions: cynomolgus monkey, in vivo.
Data set [3] relates to COLO 205. Put plainly: Antitumor activity against human COLO205 cells xenografted in nude mouse assessed as tumor regression at 60 mg/kg, po bid measured after 28 days relative to control. The format is functional. The gist of the method: as §1
A short description of data set [4]: Half life in CD1 mouse at 10 mg/kg, iv. The format is ADME, organism-based. Conditions: in vivo. In a few lines:
(§2)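 The compound was given intravenously as an aqueous solution in 20% hydroxypropyl-β-cyclodextrin. Animals were male CD1 mice (10 mg/kg, n = 30), Sprague–Dawley rats (3 mg/kg, n = 3), beagle dogs (3 mg/kg, n = 3) and cynomolgus monkeys (1 mg/kg, n = 3). Plasma concentration–time data gave mean AUC(0–∞), half-life, mean residence time, clearance and Vd,ss.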

Data set [5] has as its system Cavia porcellus. Put plainly: Cardiotoxicity in telemetered guinea pig assessed as changes in PR interval at 30 to 100 mg/kg. To be noted: in vivo. The format is toxicity, organism-based. The gist of the method: (§3)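 Telemetered guinea pigs were exposed at 30 and 100 mg/kg. Electrocardiographic PR, QRS and QT/QTc intervals were monitored for changes related to the test article, and exposure was referenced to total Cmax.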

Data set [6] in a line: Clearance in Beagle dog at 3 mg/kg, iv. The format is ADME, organism-based, Canis lupus familiaris. To be noted: in vivo. In a few lines: as §2
Data set [7] is described as follows: Half life in Beagle dog at 3 mg/kg, iv. Format: ADME, organism-based, Canis lupus familiaris. To be noted: in vivo. The gist of the method:
as §2

Data set [8] in a line: Volume of distribution at steady state in Sprague-Dawley rat at 3 mg/kg, iv. To be noted: in vivo, read-out: Vdss. Format: ADME, organism-based. The gist of the method: (§4)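 Intravenous dosing in male CD1 mice (10 mg/kg, n = 30), Sprague–Dawley rats (3 mg/kg, n = 3), beagle dogs (3 mg/kg, n = 3) and cynomolgus monkeys (1 mg/kg, n = 3). Vehicle was aqueous 20% hydroxypropyl-β-cyclodextrin. Mean residence time and steady-state volume of distribution were taken from plasma concentration–time profiles as mean parameters.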

The next data set addresses hERG (KCNH2) (Homo sapiens, UniProt Q12809). Put plainly: Inhibition of human ERG at 5 mg/ml by binding assay relative to control. Set-up: dose or concentration left out as unconfirmed.
Data set [9] is described as follows: Tmax in CD1 mouse at 30 mg/kg, po. To be noted: in vivo. Format: ADME, organism-based. In a few lines: (§5)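 Oral dosing in male CD1 mice (30 mg/kg, n = 27), Sprague–Dawley rats (10 mg/kg, n = 3), beagle dogs (30 mg/kg, n = 3) and cynomolgus monkeys (10 mg/kg, n = 3). Mean Tmax was read from plasma concentration–time data. Bioavailability was derived from oral AUC(0–∞) compared with intravenous AUC.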

The nature of data set [10]: Clearance in monkey at 1 mg/kg, iv. Conditions: cynomolgus monkey, in vivo.
Data set [11] has as its target Mitogen-activated protein kinase 1 (Homo sapiens, UniProt P28482). Nature of the data set: Inhibition of ERK2 (unknown origin) using peptide substrate measured after 45 mins by IMAP assay.
Data set [12] is described as follows: Protein binding in monkey plasma at 10 uM. Format: ADME, cell-free, Macaca mulatta. To be noted: rhesus monkey, read-out: PPB.
A short description of data set [13]: Volume of distribution at steady state in CD1 mouse at 10 mg/kg, iv. The format is ADME, organism-based. To be noted: in vivo, read-out: Vdss. The gist of the method:
as §4

Data set [14] has as its target Mitogen-activated protein kinase; ERK1/ERK2 (Homo sapiens) (UniProt P27361+P28482). Nature of the data set: Inhibition of ERK1/2 phosphorylation in human A2058 cells after 24 hrs by Western blot analysis. The format is cell-based. In a few lines: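 A2058 melanoma cells were treated across a compound dose range. pERK1/2 and pRSK levels were detected by Western blot analysis.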

For the next data set, the target named is T2, Cytochrome P450 2C8 (Homo sapiens, UniProt P10632).
T2 sequence (P10632 whole entry): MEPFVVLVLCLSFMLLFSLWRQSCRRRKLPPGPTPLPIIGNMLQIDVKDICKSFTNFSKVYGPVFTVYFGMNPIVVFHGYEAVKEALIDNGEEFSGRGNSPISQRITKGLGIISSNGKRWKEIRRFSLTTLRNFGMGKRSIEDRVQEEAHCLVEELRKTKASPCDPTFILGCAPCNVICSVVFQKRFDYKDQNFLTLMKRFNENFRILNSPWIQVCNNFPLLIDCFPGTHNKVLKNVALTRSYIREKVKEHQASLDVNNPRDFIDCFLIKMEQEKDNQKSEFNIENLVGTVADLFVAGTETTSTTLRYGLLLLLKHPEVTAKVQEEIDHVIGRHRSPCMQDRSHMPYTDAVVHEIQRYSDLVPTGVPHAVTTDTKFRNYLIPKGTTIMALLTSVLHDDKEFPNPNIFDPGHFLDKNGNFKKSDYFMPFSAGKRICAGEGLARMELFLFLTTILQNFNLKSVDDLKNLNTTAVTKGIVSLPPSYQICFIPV
Put plainly: Inhibition of CYP2C8 (unknown origin) co-incubated with substrate. Format: ADME.

The test system of a further data set is Mus musculus. Nature of the data set: Oral bioavailability in CD1 mouse at 30 mg/kg. Format: ADME, organism-based. Conditions: in vivo. In a few lines:
as §5

The subject of data set [15] is Cavia porcellus. Nature of the data set: Cardiotoxicity in telemetered guinea pig assessed as changes in QTc interval at 30 to 100 mg/kg. Format: toxicity, organism-based. To be noted: in vivo. In a few lines:
as §3

Data set [16] in a line: Clearance in Sprague-Dawley rat at 3 mg/kg, iv. Conditions: in vivo. The format is ADME, organism-based. The gist of the method: as §2
Data set [17] has as its system COLO 205. Nature of the data set: Antitumor activity against human COLO205 cells xenografted in nude mouse assessed as tumor growth inhibition at 20 mg/kg, po bid measured after 28 days relative to control. To be noted: COLO 205, po, 672 h, read-out: TGI. The format is functional. The gist of the method:
as §1

Data set [18] addresses Mitogen-activated protein kinase 3 (Homo sapiens, UniProt P27361). Put plainly: Inhibition of ERK1 (unknown origin) using peptide substrate measured after 45 mins by IMAP assay.
The subject of data set [19] is COLO 205. Nature of the data set: Antiproliferative activity against human COLO205 cells harboring BRAF V600E/D mutant measured after 4 days. Format: functional, cell-based. To be noted: COLO 205, 96 h.

Chain of Mitogen-activated protein kinase 1 (P28482 whole entry): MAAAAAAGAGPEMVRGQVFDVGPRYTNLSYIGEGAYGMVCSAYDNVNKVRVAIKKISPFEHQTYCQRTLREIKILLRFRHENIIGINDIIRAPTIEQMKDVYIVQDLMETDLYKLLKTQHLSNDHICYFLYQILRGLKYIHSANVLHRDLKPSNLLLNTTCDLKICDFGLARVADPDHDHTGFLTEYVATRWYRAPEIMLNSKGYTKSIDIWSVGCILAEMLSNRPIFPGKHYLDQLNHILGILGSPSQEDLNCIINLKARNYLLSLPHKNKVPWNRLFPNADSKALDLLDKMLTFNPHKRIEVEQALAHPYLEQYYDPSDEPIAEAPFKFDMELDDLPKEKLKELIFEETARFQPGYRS
Chain of hERG (KCNH2) (Q12809 whole entry): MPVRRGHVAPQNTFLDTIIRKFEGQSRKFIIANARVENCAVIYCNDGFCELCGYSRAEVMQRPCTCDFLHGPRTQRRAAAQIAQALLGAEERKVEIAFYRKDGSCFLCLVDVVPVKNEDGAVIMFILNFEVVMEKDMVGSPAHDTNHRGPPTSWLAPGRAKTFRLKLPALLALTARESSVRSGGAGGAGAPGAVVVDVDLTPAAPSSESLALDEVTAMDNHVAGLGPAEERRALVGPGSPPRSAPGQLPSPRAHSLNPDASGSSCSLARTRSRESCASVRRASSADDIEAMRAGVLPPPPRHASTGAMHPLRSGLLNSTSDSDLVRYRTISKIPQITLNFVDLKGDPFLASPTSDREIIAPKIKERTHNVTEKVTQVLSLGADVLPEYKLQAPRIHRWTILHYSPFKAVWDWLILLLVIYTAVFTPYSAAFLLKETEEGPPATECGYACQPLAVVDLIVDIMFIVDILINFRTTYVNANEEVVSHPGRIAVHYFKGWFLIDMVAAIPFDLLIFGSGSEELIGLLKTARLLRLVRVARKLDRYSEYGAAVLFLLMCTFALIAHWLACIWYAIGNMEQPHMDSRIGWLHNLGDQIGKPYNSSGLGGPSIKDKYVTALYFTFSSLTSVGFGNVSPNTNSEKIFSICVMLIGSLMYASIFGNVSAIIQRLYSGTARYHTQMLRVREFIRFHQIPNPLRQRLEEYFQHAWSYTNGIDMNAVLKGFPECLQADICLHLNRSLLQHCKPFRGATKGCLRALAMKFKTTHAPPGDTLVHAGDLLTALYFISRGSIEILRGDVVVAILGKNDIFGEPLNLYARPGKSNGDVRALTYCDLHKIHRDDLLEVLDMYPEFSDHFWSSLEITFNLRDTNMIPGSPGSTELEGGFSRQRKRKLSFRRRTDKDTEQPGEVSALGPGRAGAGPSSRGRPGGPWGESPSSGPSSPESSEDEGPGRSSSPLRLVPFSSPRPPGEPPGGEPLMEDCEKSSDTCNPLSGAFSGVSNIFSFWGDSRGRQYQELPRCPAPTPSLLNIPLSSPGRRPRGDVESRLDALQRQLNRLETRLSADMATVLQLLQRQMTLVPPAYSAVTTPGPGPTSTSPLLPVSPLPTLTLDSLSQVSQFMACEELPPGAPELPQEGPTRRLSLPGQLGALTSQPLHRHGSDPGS
Chain of Mitogen-activated protein kinase 3 (P27361 whole entry): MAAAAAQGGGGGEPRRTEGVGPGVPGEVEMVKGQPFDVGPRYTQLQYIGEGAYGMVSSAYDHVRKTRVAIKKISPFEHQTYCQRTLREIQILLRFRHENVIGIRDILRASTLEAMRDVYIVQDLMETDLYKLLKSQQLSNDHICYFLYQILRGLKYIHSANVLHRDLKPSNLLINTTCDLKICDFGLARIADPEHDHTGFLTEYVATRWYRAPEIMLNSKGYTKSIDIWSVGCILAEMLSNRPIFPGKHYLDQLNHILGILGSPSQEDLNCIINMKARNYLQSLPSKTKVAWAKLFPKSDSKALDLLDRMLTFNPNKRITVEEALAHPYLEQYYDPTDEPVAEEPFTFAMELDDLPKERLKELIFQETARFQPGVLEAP
Chain of Mitogen-activated protein kinase; ERK1/ERK2 (Homo sapiens) (P27361 whole entry, looked up): as the sequence (P27361 whole entry) above
Chain of Mitogen-activated protein kinase; ERK1/ERK2 (Homo sapiens) (P28482 whole entry, looked up): as the sequence (P28482 whole entry) above

For `CS[C@@]1(C(=O)Nc2ccc3[nH]nc(-c4ccc(OC(C)C)nc4)c3c2)CCN(CC(=O)N2CC=C(c3ccc(-c4ncn(C)n4)cc3)CC2)C1` [MK-8353], the inhibition in vivo at 40 mg/kg with COLO 205 [1] was found to be 88%. Besides, on Cytochrome P450 1A2, the “inhibition (INH)” value is reported as “Not Active”. For the same compound, the half-life (usually how long it takes for the measured level to halve) in data set [2] was 1.3 h; in [4] it was 1.8 h; in data set [7] it was 2.8 h. Further, the Activity with COLO 205 [3] is 40%; in the data set with Cavia porcellus [5], “Non-Toxic”; in the data set with Cavia porcellus [15], “Non-Toxic”. The clearance (in general, a measure of how efficiently the substance is removed, as volume per time) in data set [6] was 3.9 mL/min/kg; in data set [10] it was 17.9 mL/min/kg; in [16], 1 mL/min/kg. The Vd is 0.1 L/kg in data set [8] and 3.3 L/kg in data set [13]. Moreover, the figures for the inhibition (on hERG (KCNH2); in data set [14]) were 6% and “Dose-dependent effect”, respectively. Moreover, the Tmax (as a rule, the time from dosing to the highest level) in [9] is 1 h. The IC50 (commonly the point on the concentration scale where inhibition reaches its midpoint) in data set [11] is 0.007 µM; at Cytochrome P450 2C8 it was > 5 µM; in data set [18], 0.02 µM; in the data set on COLO 205 [19], 0.023 µM. For the same compound, the fraction unbound at 10 µM in data set [12] was < 0.01. The same compound had a F in the data set on Mus musculus of 80%. Moreover, the inhibition in vivo at 20 mg/kg with COLO 205 [17] turned out to be 37%.

For the origin of these results see ChEMBL document CHEMBL4196128 (ACS Med Chem Lett, 2018).
